Assay results from ChEMBL document CHEMBL1157895, “Truxillic acid derivatives act as peroxisome proliferator-activated receptor gamma activators” (Bioorg Med Chem Lett, 2010).
Calls of active or inactive are those of the source. The rule behind the calls is not given here.

Columns and labels:
Type in all cases: functional
[1] = biological target: T1, Peroxisome proliferator-activated receptor gamma (Homo sapiens, UniProt P37231); test: (§1) Agonist activity at human PPARgamma at 10 uM by Gal4 transactivation assay relative to pioglitazone
T1 sequence (P37231 whole entry): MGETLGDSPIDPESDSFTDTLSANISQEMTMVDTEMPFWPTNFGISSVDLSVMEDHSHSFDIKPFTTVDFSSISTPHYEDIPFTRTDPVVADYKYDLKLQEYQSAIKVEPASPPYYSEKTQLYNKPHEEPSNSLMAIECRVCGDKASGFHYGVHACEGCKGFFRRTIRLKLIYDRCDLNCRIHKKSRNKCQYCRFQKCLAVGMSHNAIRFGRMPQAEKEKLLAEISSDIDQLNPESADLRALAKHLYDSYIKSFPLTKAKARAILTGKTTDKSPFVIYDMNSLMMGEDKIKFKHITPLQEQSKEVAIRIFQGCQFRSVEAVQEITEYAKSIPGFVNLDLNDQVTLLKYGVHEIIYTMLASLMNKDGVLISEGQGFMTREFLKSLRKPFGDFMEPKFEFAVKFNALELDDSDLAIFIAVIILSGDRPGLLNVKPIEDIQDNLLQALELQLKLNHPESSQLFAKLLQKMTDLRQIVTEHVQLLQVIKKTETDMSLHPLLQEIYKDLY
Summary of the method: (§2)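 Cell-based Gal4-hybrid transactivation assay with a luciferase reporter for human PPARγ. Compounds were tested at 10 µM. Activation is expressed relative to 1 µM pioglitazone, which was set as 100% activation. Values are the mean and standard deviation of at least three independent experiments.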

[2] = biological target: T2, Peroxisome proliferator-activated receptor alpha (Homo sapiens) (UniProt Q07869); test: Agonist activity at human PPARalpha at 10 uM by Gal4 transactivation assay relative to pioglitazone
T2 sequence (whole entry): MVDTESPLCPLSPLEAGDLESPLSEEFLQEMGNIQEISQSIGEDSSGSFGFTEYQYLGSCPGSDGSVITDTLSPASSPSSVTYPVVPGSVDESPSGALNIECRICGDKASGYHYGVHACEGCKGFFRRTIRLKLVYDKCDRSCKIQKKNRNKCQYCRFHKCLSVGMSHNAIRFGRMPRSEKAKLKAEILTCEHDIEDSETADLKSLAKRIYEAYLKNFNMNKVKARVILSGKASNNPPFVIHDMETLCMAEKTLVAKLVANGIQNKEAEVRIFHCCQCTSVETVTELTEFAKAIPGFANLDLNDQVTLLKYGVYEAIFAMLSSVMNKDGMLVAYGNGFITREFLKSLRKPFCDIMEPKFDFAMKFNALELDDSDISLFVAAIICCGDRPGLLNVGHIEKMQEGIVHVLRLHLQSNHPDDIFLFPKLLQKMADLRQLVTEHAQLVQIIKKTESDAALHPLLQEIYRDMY

[3] = biological target: T3, Peroxisome proliferator-activated receptor delta (Homo sapiens) (UniProt Q03181); test: Agonist activity at human PPARdelta at 10 uM by Gal4 transactivation assay relative to pioglitazone
T3 sequence (whole entry): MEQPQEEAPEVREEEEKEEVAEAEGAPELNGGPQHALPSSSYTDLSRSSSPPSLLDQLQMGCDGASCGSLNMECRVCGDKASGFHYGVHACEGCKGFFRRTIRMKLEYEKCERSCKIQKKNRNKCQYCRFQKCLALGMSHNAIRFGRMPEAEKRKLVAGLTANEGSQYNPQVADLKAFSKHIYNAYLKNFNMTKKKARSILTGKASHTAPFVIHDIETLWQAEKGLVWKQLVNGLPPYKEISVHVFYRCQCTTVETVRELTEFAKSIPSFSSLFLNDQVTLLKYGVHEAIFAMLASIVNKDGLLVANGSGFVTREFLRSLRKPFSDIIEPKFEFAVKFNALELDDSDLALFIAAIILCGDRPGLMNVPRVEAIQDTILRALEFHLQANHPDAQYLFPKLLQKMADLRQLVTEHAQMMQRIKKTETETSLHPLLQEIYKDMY

[4] = biological target: T1, Peroxisome proliferator-activated receptor gamma; test: Agonist activity at human PPARgamma by Gal4 transactivation assay
Summary of the method: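 Human PPARγ Gal4-hybrid luciferase reporter transactivation assay. EC50 was calculated from concentration-response data, with maximum activation taken at the highest tested concentration.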

[5] = biological target: T4, Peroxisome proliferator-activated receptor gamma (Homo sapiens) (UniProt P37231); test: as §1; summary of the method: as §2
T4 sequence (whole entry): T1 sequence (P37231 whole entry)

CC(C)OC(=O)C1C(c2ccccc2)C(C(=O)O)C1c1ccccc1 (stereo not given)
EC50 [1]: Not Active
Activity [2]: inactive
Activity [3]: inactive

O=C(O)C1C(c2ccccc2)C(C(=O)OCCO)C1c1ccccc1 (stereo not given)
EC50 [1]: Not Active
Activity [2]: inactive
Activity [3]: inactive

CC(C)CCOC(=O)C1C(c2ccccc2)C(C(=O)O)C1c1ccccc1 (stereo not given)
EC50 [4]: 4.8 µM
Activity [5]: 71%
Activity [2]: inactive
Activity [3]: inactive

CCCCCCCCOC(=O)C1C(c2ccccc2)C(C(=O)O)C1c1ccccc1 (stereo not given)
EC50 [4]: 9.3 µM
Activity [5]: 100%
Activity [2]: inactive
Activity [3]: inactive

O=C(O)C1C(c2ccccc2)C(C(=O)Oc2ccc(O)cc2)C1c1ccccc1 (stereo not given)
EC50 [1]: Not Active
Activity [2]: inactive
Activity [3]: inactive

COC(=O)C1C(c2ccccc2)C(C(=O)OCc2ccccc2)C1c1ccccc1 (stereo not given)
EC50 [1]: Not Active
Activity [2]: inactive
Activity [3]: inactive

Cc1cccc(OC(=O)C2C(c3ccccc3)C(C(=O)O)C2c2ccccc2)c1 (stereo not given)
EC50 [4]: 3.3 µM
Activity [5]: 123%
Activity [2]: inactive
Activity [3]: inactive

O=C(O)C1C(c2ccccc2)C(C(=O)N2CCOCC2)C1c1ccccc1 (stereo not given)
EC50 [1]: Not Active
Activity [2]: inactive
Activity [3]: inactive

O=C(O)C1C(c2ccccc2)C(C(=O)N2CCCCC2)C1c1ccccc1 (stereo not given)
EC50 [1]: Not Active
Activity [2]: inactive
Activity [3]: inactive

Cc1ccccc1OC(=O)C1C(c2ccccc2)C(C(=O)O)C1c1ccccc1 (stereo not given)
EC50 [4]: 10 µM
Activity [5]: 138%
Activity [2]: inactive
Activity [3]: inactive

COC(=O)C1C(c2ccccc2)C(C(=O)OC)C1c1ccccc1 (stereo not given)
EC50 [1]: Not Active
Activity [2]: inactive
Activity [3]: inactive

CCC(C)OC(=O)C1C(c2ccccc2)C(C(=O)O)C1c1ccccc1 (stereo not given)
EC50 [4]: > 10 µM
Activity [5]: 23%
Activity [2]: inactive
Activity [3]: inactive

CCCCCCCOC(=O)C1C(c2ccccc2)C(C(=O)O)C1c1ccccc1 (stereo not given)
EC50 [4]: 8.6 µM
Activity [5]: 153%
Activity [2]: inactive
Activity [3]: inactive

O=C(O)C1C(c2ccccc2)C(C(=O)O)C1c1ccccc1 (stereo not given)
EC50 [1]: Not Active
Activity [2]: inactive
Activity [3]: inactive

CCCCCCOC(=O)C1C(c2ccccc2)C(C(=O)O)C1c1ccccc1 (stereo not given)
EC50 [4]: 3.6 µM
Activity [5]: 66%
Activity [2]: inactive
Activity [3]: inactive

O=C(O)C1C(c2ccccc2)C(C(=O)OCCCO)C1c1ccccc1 (stereo not given)
EC50 [1]: Not Active
Activity [2]: inactive
Activity [3]: inactive
